The record followed here is the array DNA melting data of Ke et al. (doi:10.1101/2024.01.08.574731).

The nature of data set [1]: folding enthalpy; higher = less favourable; fluorescence melt of hairpins on a sequencing array, two-state fit. Conditions: sodium 0.088 M. In short, it runs like this:
(§1)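 On a sequenced MiSeq flow cell, library hairpins with annealed Cy3 and quencher oligos were imaged for Cy3 fluorescence in 2.5 °C steps up to 60 °C, in 50 mM Na-HEPES pH 8.0, 25 mM NaCl. Normalisation used pre-quench Cy3 and control constructs. Bootstrapped two-state fits gave melting temperature and folding enthalpy, combined by inverse variance across four replicates and with fitted temperatures raised by 9.35 °C to match UV melts.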

Data set [2] in a line: melting temperature; fluorescence melt of hairpins on a sequencing array, two-state fit, raised by 9.35 °C to match UV melts. Conditions: sodium 0.088 M. In short, it runs like this: as §1

Consider GTTAATCGAAAGATGAAC (((.(((....))).))), for which the folding enthalpy in data set [1] is -25.1 kcal/mol. Moreover, the Tm in data set [2] amounted to 38.3 °C.

With GGAACTGGAAACAGCTCC (((.(((....))).))), the folding enthalpy in data set [1] was -28.5 kcal/mol. In data set [2], the Tm stood at 42.5 °C.

For GCATCGCGAAAGCAATGC ((((.((....)).)))), the folding enthalpy in data set [1] is -24.6 kcal/mol. Moreover, the Tm in data set [2] came to 60.2 °C.

In the case of GATCTTCGGCAAGATC ((((((....)))))), the folding enthalpy in data set [1] was -28.3 kcal/mol. Moreover, the Tm in data set [2] was 37.8 °C.

For the sequence GGGATCGGAAACGGTTCC ((.(.((....)).).)), the folding enthalpy in data set [1] was -35.7 kcal/mol. Besides, the Tm in data set [2] was found to be 40.9 °C.

As to CGATATCGGAAACGATCG (((..(((....)))))), in data set [1], the folding enthalpy is -16.8 kcal/mol. Further, the Tm in data set [2] was 35.3 °C.

As for GAAGTGCGAAAGCATTTC (((.(((....))).))), in data set [1], the folding enthalpy is -23.5 kcal/mol. Moreover, the Tm in data set [2] turned out to be 51 °C.

Turning to GGCGCTGGAAACAACGCC ((((.((....)).)))), the folding enthalpy in data set [1] is -41 kcal/mol. Also, the Tm in data set [2] turned out to be 55.2 °C.

Turning to GAACGAGGAAACTCGTTC (((((((....))))))), the folding enthalpy in data set [1] was -41.2 kcal/mol. Besides, the Tm in data set [2] amounted to 63.8 °C.

With GGAGAACGAAAGTTTTCC (((.(((....))).))), in data set [1], the folding enthalpy is -29.2 kcal/mol. In addition, the Tm in data set [2] was determined as 47.4 °C.

As to GATAGGGAAACCTATC ((((((....)))))), the folding enthalpy in data set [1] is -34.7 kcal/mol. Also, the Tm in data set [2] worked out at 47.6 °C.

GACTGAGCGAAAGCTGTC (((..(((....)))))): in data set [1], the folding enthalpy was -12.7 kcal/mol. The Tm in data set [2] was found to be 44.1 °C.

For GGAGAAGGAAACTTCTCC (((((((....))))))), the folding enthalpy in data set [1] was -43.1 kcal/mol. Further, the Tm in data set [2] was found to be 57.7 °C.

With GTCGTGGGAAACCATGGC (.(.(((....))).).), the folding enthalpy in data set [1] was -25.6 kcal/mol. Besides, the Tm in data set [2] came out at 40.6 °C.

Consider GGATTTCGAAAGAATCC (((.(((....)))))), for which the folding enthalpy in data set [1] was -28.8 kcal/mol. In data set [2], the Tm worked out at 41.3 °C.

As for GGCAACGGAAACGTCGCC (((.(((....))).))), the folding enthalpy in data set [1] was -46.8 kcal/mol. Moreover, the Tm in data set [2] stood at 52.8 °C.

As for GTGTGTGGAAACATACAC ((((.((....)).)))), the folding enthalpy in data set [1] was -39.6 kcal/mol. In addition, in data set [2], the Tm was 48.6 °C.

Turning to GCCACGCGAAAGCTAGGC (((..((....))..))), the folding enthalpy in data set [1] was -21.9 kcal/mol. Also, the Tm in data set [2] came to 52.1 °C.

For CGACCGGAAACGGTTTCG ((((((....)))..))), the folding enthalpy in data set [1] was -10.3 kcal/mol. In data set [2], the Tm was found to be 33.5 °C.

For the sequence CGGATCGGAAACGACCCG (((.(((....))).))), the folding enthalpy in data set [1] is -38.1 kcal/mol. Further, the Tm in data set [2] is 50 °C.

In the case of GCACTCCCGAAAGGGTGC (((..(((....)))))), the folding enthalpy in data set [1] is -24.2 kcal/mol. Besides, the Tm in data set [2] came out at 50.7 °C.

As for GTTGTCGAAAGACGAAC ((((((....))).))), the folding enthalpy in data set [1] was -17.9 kcal/mol. Moreover, the Tm in data set [2] came to 39.8 °C.

Consider GATCATAAAAATGATC ((((((....)))))), for which, in data set [1], the folding enthalpy is -27.4 kcal/mol. Besides, the Tm in data set [2] was 36.8 °C.

For the sequence GAACACCGAAAGGTATTC (((.(((....))).))), the folding enthalpy in data set [1] was -25 kcal/mol. Besides, the Tm in data set [2] was determined as 37.8 °C.

On to GATCGCGAAAGCGAAATC ((((((....)))..))), for which, in data set [1], the folding enthalpy was -9.22 kcal/mol. For the same sequence, the Tm in data set [2] amounted to 37.2 °C.

In the case of GGTTAAGGAAACCTAACC (((((.(....).))))), the folding enthalpy in data set [1] is -25 kcal/mol. In data set [2], the Tm is 35.2 °C.

As to GGAAGGCGAAAGCCTCC (((.(((....)))))), the folding enthalpy in data set [1] is -14.1 kcal/mol. Moreover, the Tm in data set [2] was 56.9 °C.

Turning to GACGATGGAAACATCGTC (((((((....))))))), the folding enthalpy in data set [1] is -41.7 kcal/mol. For the same sequence, the Tm in data set [2] came to 67.9 °C.

Turning to GAGTAACGAAAGTTGCTC (((.(((....))).))), the folding enthalpy in data set [1] is -52 kcal/mol. Further, the Tm in data set [2] was 53.2 °C.

On to GCTTTAGGAAACTGAAGC ((((.((....)).)))), for which the folding enthalpy in data set [1] is -30.1 kcal/mol. In addition, in data set [2], the Tm worked out at 42.4 °C.

Regarding GCAATGCGAAAGCGGTGC (((..((....))..))), the folding enthalpy in data set [1] is -21.7 kcal/mol. Also, in data set [2], the Tm worked out at 56.6 °C.

As to GATCTACAATTAGATC ((((((....)))))), the folding enthalpy in data set [1] is -21.3 kcal/mol. Further, in data set [2], the Tm came to 35.6 °C.

Consider GATCTTTTCTAAGATC ((((((....)))))), for which the folding enthalpy in data set [1] is -36.8 kcal/mol. The Tm in data set [2] turned out to be 45.2 °C.

With GGGAGTGGAAACACTTCC ((.((((....)))).)), the folding enthalpy in data set [1] was -36.2 kcal/mol. The Tm in data set [2] is 50.5 °C.

On to GAAGTGGGAAACCACCTC ((.((((....)))).)), for which the folding enthalpy in data set [1] is -13.7 kcal/mol. The Tm in data set [2] stood at 32.2 °C.

GTCTTCGAAAGAATTGAC ((((((....)))..))): the folding enthalpy in data set [1] is -10.7 kcal/mol. Besides, in data set [2], the Tm stood at 26.2 °C.

With GATGTGGGAAACCATATC (((.(((....))).))), in data set [1], the folding enthalpy was -41.5 kcal/mol. For the same sequence, the Tm in data set [2] came out at 43.2 °C.
